Results gathered from unrelated publications.
Lines come from different studies, so protocols differ.
Target: LIM domain kinase 2 (LIMK2, Homo sapiens, UniProt P53671)

SMILES | test | setting | remaining binding [%]
CN(C)c1nccc(-c2cnc3ncccn23)n1 | binding | 1 µM | 91
O=C(NCCCN1CCOCC1)c1ccc(Nc2nccc(-c3cc4ccccc4s3)n2)cc1 | binding, competition with immobilised ligand | 1 µM | 59
CC(=O)N1CCC(c2ccc(C(=O)NC3=NCCN3)cc2C(F)(F)F)CC1 | cell-free assay, competition with immobilised ligand | 1 µM | 98
F[C@@H]1CCN(c2nccc(-c3cnn4ncccc34)n2)C1 | binding | 1 µM | 85
CNCc1ccccc1-c1csc([C@@H](C)Nc2nc(C)nc3cc(OC)c(OC)cc23)c1 | cell-free assay, competition with immobilised ligand | 1 µM | 96
CN(C)c1ncc(F)c(-c2cnn3ncccc23)n1 | binding | 1 µM | 82
O=C(c1ccc(Nc2ncc(Cl)c(-c3ccc(Cl)s3)n2)cc1)N1CCC(N2CCCC2)CC1 | binding, competition with immobilised ligand | 1 µM | 38
COc1cc(-c2cn(C3CCc4c(F)cccc4N(CC(F)(F)F)C3=O)nn2)ccc1-n1cnc(C)c1 (stereo not shown) | cell-free assay, competition with immobilised ligand | 1 µM | 100
C[C@@H](c1ccc(-n2cnc3c(N)ncnc32)cc1)N1CCc2nn(C)c(Cc3ccccc3)c2C1=O | binding, competition with immobilised ligand | 0.1 µM | 25
N[C@@H]1CCN(c2nccc(-c3cnn4ncccc34)n2)C1 | binding | 1 µM | 100
COc1cnc(Nc2cccc(S(N)(=O)=O)c2)nc1N1CCN(c2ccccc2)CC1 | binding, competition with immobilised ligand | 1 µM | 96
C=CC(=O)N1CCC(C(=O)NCC(=O)N2CCN(c3nc(-c4cnc(N)nc4C(F)F)nc(N4CCOCC4)n3)CC2)CC1 | binding, competition with immobilised ligand | 1 µM | 97
CN(C)C(=O)Cn1cc(-c2nc(C3(c4ccc(-c5cnc(N)nc5)cc4)CC3)no2)cn1 | cell-free assay, competition with immobilised ligand | 1 µM | 85
c1cncc(-c2cccc(Nc3nccc(NC4CCCCC4)n3)c2)c1 | binding, competition with immobilised ligand | 10 µM | 45
CC1=C(C#N)[C@@H](c2ccc3[nH]nc(C)c3c2)C(C#N)=C(c2ccc(Cl)cc2)N1 | cell-free assay, competition with immobilised ligand | 1 µM | 91.1
CC1CCCN1c1nccc(-c2cnn3ncccc23)n1 (stereo not shown) | binding | 1 µM | 96
O=C(Nc1c[nH]nc1C(=O)NC1CCNCC1)c1cc(F)cc(F)c1 | binding, competition with immobilised ligand | 1 µM | 97
CN(C)c1ncnc(-c2ccc3nc(Nc4cc(CN5CCN(C(=O)CC(F)(F)F)CC5)ccn4)[nH]c3c2)c1Cl | cell-free assay, competition with immobilised ligand | 1 µM | 100
C[C@H]1CCN(c2nccc(-c3cnn4ncccc34)n2)C1 | binding | 1 µM | 75
CNC(=O)c1ccc(Nc2ncc(C(F)(F)F)c(NCc3nccnc3N(C)S(C)(=O)=O)n2)cc1 | cell-free assay, competition with immobilised ligand | 0.1 µM | 87
COc1ccnn2ncc(-c3ccnc(N(C)C)n3)c12 | binding | 1 µM | 82
O=C(c1ccc(Nc2ncc(Cl)c(-c3cc4ccccc4s3)n2)cc1)N1CCC(N2CCCC2)CC1 | binding, competition with immobilised ligand | 1 µM | 30
